Laboratory results: ChEMBL document CHEMBL4270616, “Asymmetrical meta-methoxylated diarylpentanoids: Rational design, synthesis and anti-cancer evaluation in-vitro” (Eur J Med Chem, 2018)
The source made the active and inactive calls.

Tests used:
SW-620 [1] = assay: Induction of apoptosis in human SW620 cells assessed as late apoptotic cells at 1.25 uM after 72 hrs by Annexin V-FITC/propidium iodide staining based flow cytometry (reference value: 0.29%); type: functional
SW-620 [2] = assay: Induction of apoptosis in human SW620 cells assessed as necrotic cells at 2.5 uM after 24 hrs by Annexin V-FITC/propidium iodide staining based flow cytometry (reference value: 0.15%); type: functional
SW-620 [3] = assay: Induction of apoptosis in human SW620 cells assessed as necrotic cells at 5 uM after 72 hrs by Annexin V-FITC/propidium iodide staining based flow cytometry (reference value: 0.27%); type: functional
SW-620 [4] = assay: Induction of apoptosis in human SW620 cells assessed as live cells at 2.5 uM after 24 hrs by Annexin V-FITC/propidium iodide staining based flow cytometry (reference value: 97.03%); type: functional
SW-620 [5] = assay: Induction of apoptosis in human SW620 cells assessed as late apoptotic cells at 2.5 uM after 48 hrs by Annexin V-FITC/propidium iodide staining based flow cytometry (reference value: 0.2%); type: functional
SW-620 [6] = assay: Inhibition of colony formation in human SW620 cells at 1.25 to 5 uM after 10 days by crystal violet staining based assay; type: functional, cell-based
Outline: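 SW620 cells seeded at 1000 cells/well in DMEM and incubated overnight at 37°C, 5% CO2. Compound-containing medium was given for ten days and renewed every three days. Cells were then washed with PBS, fixed 15 min in 4% paraformaldehyde, stained 10 min with 0.5% (w/v) crystal violet, washed, air-dried and photographed. Colony formation was quantified from the images.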

SW-620 [7] = assay: Induction of apoptosis in human SW620 cells assessed as early apoptotic cells at 1.25 uM after 24 hrs by Annexin V-FITC/propidium iodide staining based flow cytometry (reference value: 2.35%); type: functional
SW-620 [8] = assay: Induction of apoptosis in human SW620 cells assessed as late apoptotic cells at 1.25 uM after 24 hrs by Annexin V-FITC/propidium iodide staining based flow cytometry (reference value: 0.43%); type: functional
SW-620 [9] = assay: Induction of apoptosis in human SW620 cells assessed as early apoptotic cells at 2.5 uM after 72 hrs by Annexin V-FITC/propidium iodide staining based flow cytometry (reference value: 2.1%); type: functional
SW-620 [10] = assay: Induction of apoptosis in human SW620 cells assessed as necrotic cells at 10 uM after 24 hrs by Annexin V-FITC/propidium iodide staining based flow cytometry (reference value: 0.15%); type: functional
SW-620 [11] = assay: Induction of apoptosis in human SW620 cells assessed as live cells at 10 uM after 72 hrs by Annexin V-FITC/propidium iodide staining based flow cytometry (reference value: 97.34%); type: functional
A549 = assay: Cytotoxicity against human A549 cells assessed as inhibition of cell proliferation at 20 uM after 72 hrs by MTT assay relative to control; type: functional; details: A549, 72 h
Outline: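 Single-concentration screen at 20 μM with 72 h exposure in DMEM with 10% FBS, final DMSO 0.1%. Read-out was MTT (5 mg/mL, 4 h, 37°C), DMSO solubilisation and absorbance at 570 nm, expressed as percent inhibition. Lines reaching a threshold percentage went on to IC50 determination.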

SW-620 [12] = assay: Induction of apoptosis in human SW620 cells assessed as live cells at 1.25 uM after 24 hrs by Annexin V-FITC/propidium iodide staining based flow cytometry (reference value: 97.03%); type: functional
SW-620 [13] = assay: Induction of apoptosis in human SW620 cells assessed as late apoptotic cells at 5 uM after 48 hrs by Annexin V-FITC/propidium iodide staining based flow cytometry (reference value: 0.2%); type: functional
SW-620 [14] = assay: Induction of apoptosis in human SW620 cells assessed as early apoptotic cells at 1.25 uM after 48 hrs by Annexin V-FITC/propidium iodide staining based flow cytometry (reference value: 2.75%); type: functional
SW-620 [15] = assay: Anticlonogenic activity against human SW620 cells assessed as colony formation at 2.5 to 5 uM after 10 days by crystal violet staining based imaging analysis (reference value: 100%); type: functional
Outline: (§1)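 SW620 cells seeded at 1000 cells/well in DMEM, left overnight at 37°C, 5% CO2, then exposed to compound for ten days with drug-containing medium renewed every three days. Cells were PBS-washed, fixed in 4% paraformaldehyde for 15 min, stained with 0.5% (w/v) crystal violet for 10 min, air-dried, photographed, and colonies quantified by image analysis.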

SW-620 [16] = assay: Induction of apoptosis in human SW620 cells assessed as late apoptotic cells at 10 uM after 24 hrs by Annexin V-FITC/propidium iodide staining based flow cytometry (reference value: 0.43%); type: functional
SW-620 [17] = assay: Induction of apoptosis in human SW620 cells assessed as late apoptotic cells at 10 uM after 48 hrs by Annexin V-FITC/propidium iodide staining based flow cytometry (reference value: 0.2%); type: functional
SW-620 [18] = assay: Anticlonogenic activity against human SW620 cells assessed as colony formation at 0.3125 uM after 10 days by crystal violet staining based imaging analysis (reference value: 100%); type: functional; outline: as §1
SW-620 [19] = assay: Induction of apoptosis in human SW620 cells assessed as early apoptotic cells at 5 uM after 48 hrs by Annexin V-FITC/propidium iodide staining based flow cytometry (reference value: 2.75%); type: functional
SW-620 [20] = assay: Induction of apoptosis in human SW620 cells assessed as live cells at 10 uM after 48 hrs by Annexin V-FITC/propidium iodide staining based flow cytometry (reference value: 96.26%); type: functional
SW-620 [21] = assay: Induction of apoptosis in human SW620 cells assessed as late apoptotic cells at 10 uM after 72 hrs by Annexin V-FITC/propidium iodide staining based flow cytometry (reference value: 0.29%); type: functional
SW-620 [22] = assay: Induction of apoptosis in human SW620 cells assessed as necrotic cells at 10 uM after 48 hrs by Annexin V-FITC/propidium iodide staining based flow cytometry (reference value: 0.23%); type: functional
SW-620 [23] = assay: Induction of apoptosis in human SW620 cells assessed as necrotic cells at 1.25 uM after 48 hrs by Annexin V-FITC/propidium iodide staining based flow cytometry (reference value: 0.23%); type: functional
SW-620 [24] = assay: Cell cycle arrest in human SW620 cells assessed as decrease in G0/G1 phase after 24 hrs by propidium iodide staining based flow cytometry; type: functional
SW-620 [25] = assay: Induction of apoptosis in human SW620 cells assessed as early apoptotic cells at 1.25 uM after 72 hrs by Annexin V-FITC/propidium iodide staining based flow cytometry (reference value: 2.1%); type: functional
SW-620 [26] = assay: Cytotoxicity against human SW620 cells after 72 hrs by MTT assay; type: functional, cell-based; details: SW-620, 72 h
Outline: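 Tumour lines kept in DMEM with 10% FBS and 1% penicillin/streptomycin at 37°C, 5% CO2. Seeded at 1500-5000 cells/well by doubling time and size, 24 h, then compound in DMSO-containing medium (final DMSO 0.1%) for 72 h. MTT (5 mg/mL) 4 h at 37°C, DMSO solubilisation, absorbance at 570 nm.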

SW-620 [27] = assay: Induction of apoptosis in human SW620 cells assessed as necrotic cells at 1.25 uM after 24 hrs by Annexin V-FITC/propidium iodide staining based flow cytometry (reference value: 0.15%); type: functional
SW-620 [28] = assay: Induction of apoptosis in human SW620 cells assessed as late apoptotic cells at 5 uM after 72 hrs by Annexin V-FITC/propidium iodide staining based flow cytometry (reference value: 0.29%); type: functional

COc1ccc(/C=C2\CCC/C(=C\c3cccc(O)c3)C2=O)cc1OC
Activity (SW-620 [1]): 1.82% | Activity (SW-620 [2]): 0.2% | Activity (SW-620 [3]): 1.23% | Activity (SW-620 [4]): 93.7% | Activity (SW-620 [5]): 3.83% | inhibition (SW-620 [6]): Active | Activity (SW-620 [7]): 4.33% | Activity (SW-620 [8]): 0.31% | Activity (SW-620 [9]): 4.52% | Activity (SW-620 [10]): 0.23% | Activity (SW-620 [11]): 2.19% | inhibition at 20 µM (A549): > 50% | Activity (SW-620 [12]): 96.2% | Activity (SW-620 [13]): 40.61% | Activity (SW-620 [14]): 4.11% | Activity (SW-620 [15]): 0% | Activity (SW-620 [16]): 7.42% | Activity (SW-620 [17]): 71.12% | Activity (SW-620 [18]): 97.9% | Activity (SW-620 [19]): 12.04% | Activity (SW-620 [20]): 17% | Activity (SW-620 [21]): 95.18% | Activity (SW-620 [22]): 1.06% | Activity (SW-620 [23]): 0.41% | Activity (SW-620 [24]): Dose-dependent effect | Activity (SW-620 [25]): 5.22% | IC50 (SW-620 [26]): 1.9 µM | Activity (SW-620 [27]): 0.17% | Activity (SW-620 [28]): 81.02%

COc1ccc(/C=C2\CCC/C(=C\c3cc(OC)c(OC)c(OC)c3)C2=O)cc1OC
Activity (SW-620 [1]): 1.3% | Activity (SW-620 [2]): 0.27% | Activity (SW-620 [3]): 0.33% | Activity (SW-620 [4]): 86.22% | Activity (SW-620 [5]): 6.7% | inhibition (SW-620 [6]): Active | Activity (SW-620 [7]): 9.26% | Activity (SW-620 [8]): 0.31% | Activity (SW-620 [9]): 14.37% | Activity (SW-620 [10]): 0.82% | Activity (SW-620 [11]): 2.37% | inhibition at 20 µM (A549): > 50% | Activity (SW-620 [12]): 89.83% | Activity (SW-620 [13]): 60.42% | Activity (SW-620 [14]): 6.01% | Activity (SW-620 [15]): 0% | Activity (SW-620 [16]): 12.66% | Activity (SW-620 [17]): 75.36% | Activity (SW-620 [18]): 93.6% | Activity (SW-620 [19]): 12% | Activity (SW-620 [20]): 13.21% | Activity (SW-620 [21]): 94.51% | Activity (SW-620 [22]): 1.3% | Activity (SW-620 [23]): 0.2% | Activity (SW-620 [24]): Dose-dependent effect | Activity (SW-620 [25]): 4.06% | IC50 (SW-620 [26]): 1.8 µM | Activity (SW-620 [27]): 0.35% | Activity (SW-620 [28]): 93%
